Read-outs that look alike come from different tables or passages of the source. Marks after values point to notes of the source that are not given here.
Legend:
[1] = cited from earlier work; for dose-normalized AUC t in plasma: oral
Nrf2 in N2a-APPswe cells [2] = experiment: Nrf2 activation, Nrf2 Transcription Factor Assay Kit; type: cell-based, mouse; details: 250 μM
Summary of the method: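 N2a-APPswe cells exposed to test compound at 250 μM for 2, 4 and 6 h. Nrf2 activation determined with a commercial kit.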

N2a-APPswe cells = experiment: Nrf2-dependent gene expression; type: cell-based, mouse
BV-2 cells = experiment: Nrf2 silencing; type: cell-based, mouse; details: BV-2, Iso + LPS
APP/PS1 female mice [3] = experiment: Aβ40 and Aβ42 levels in brain and plasma of 6-month-old females; type: in vivo, mouse; details: 1 month
Summary of the method: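 WT and APP/PS1 females given PBS vehicle or test compound at 50 mg/kg (APP/PS1 only) intranasally, without anaesthesia, by micropipette for 1 month; groups of 5 per arm. Brain Aβ40 and Aβ42 quantified. Mean ± SEM of five to six animals.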

APP/PS1 female mice [4] = experiment: Demographic and metabolic parameters of 6-month-old females; type: in vivo, mouse; details: 6-month-old APP/PS1 females, 50 mg/kg, 1 month
Summary of the method: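 WT and APP/PS1 females given PBS vehicle or test compound at 50 mg/kg (APP/PS1 only) intranasally for 1 month. Recorded body weight, adipose tissue weight, fasting glucose and triglycerides. Mean ± SEM of five to six animals.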

APP/PS1 male mice [5] = experiment: Y-maze test; type: in vivo, mouse; details: 100 mg/kg, 1 month
Summary of the method: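 Behavioural testing in 10-month-old APP/PS1 and WT littermate males, randomised n = 5 per group. Intranasal PBS or test compound at 100 mg/kg for 1 month. Distance travelled also recorded.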

APP/PS1 male mice [6] = experiment: Aβ40 and Aβ42 levels in cortex, hippocampus and plasma; type: in vivo, mouse; details: 11-month-old APP/PS1 males, 100 mg/kg, 1 month
Summary of the method: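 APP/PS1 and WT littermate males aged 10 months, randomised to groups of n = 5. PBS vehicle or test compound at 100 mg/kg given intranasally for 1 month. At 11 months, Aβ40 and Aβ42 measured in cortex, hippocampus and plasma; plasma Aβ42/Aβ40 ratio derived. Mean ± SEM of five animals.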

APP/PS1 male mice [7] = experiment: Fear conditioning test; type: in vivo, mouse; details: 100 mg/kg, 1 month
Summary of the method: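 10-month-old males, n = 5 per group, given intranasal PBS or test compound at 100 mg/kg for 1 month. Day 1: paired auditory–shock stimuli, return to cage 1 min after last pair. Day 2: freezing scored 5 min in context A. Day 3: altered context B, freezing scored 3 min, then 3 min with auditory cue.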

Nrf2 in N2a-APPswe cells [8] = experiment: Nrf2 cytoplasmatic and nuclear protein levels, western blot; type: cell-based, mouse; details: 250 μM, 6 h, vs untreated cells
Summary of the method: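 N2a-APPswe cells exposed to test compound at 250 μM for 2, 4 and 6 h. Cytoplasmic and nuclear Nrf2 assessed by western blot.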

[9] = test system: Aβ40 and Aβ42 peptide levels in N2a-APPswe cells; experiment: Aβ40 and Aβ42 peptide levels in N2a cell supernatants; type: cell-based, mouse; details: 250 μM, 24 h
Summary of the method: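 N2a-wt and N2a-APPswe cells left untreated or exposed to test compound at 250 μM for 24 h. Aβ40 and Aβ42 peptides quantified by ELISA.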

[10] = test system: BV-2 cells exposed to LPS; experiment: iNOS and pro-IL-1β protein in LPS-stimulated microglia, western blot; type: cell-based, mouse; details: BV-2, 250 μM, LPS 50 ng/mL, 24 h
Summary of the method: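 BV-2 cells given test compound at 250 μM, LPS 50 ng/mL added 30 min later, for 24 h. iNOS and pro-IL-1β protein measured by western blot. Mean ± SEM of four independent experiments, relative to untreated control.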

[11] = Pharmacokinetics after intranasal administration; type: in vivo, mouse; details: for Kp: B6C3F1, mouse, inhaled or intranasal, 100 mg/kg; for AUC t / AUCinf: WT mice
Summary of the method: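 WT B6C3F1 mice (25–30 g), acclimatised ≥7 days with food and water ad libitum, given test compound intranasally at 100 mg/kg. Plasma, brain and lung sampled at 5, 15, 30, 60, 120 and 180 min; n = 4. AUCt and AUCinf derived from concentration–time profiles.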

WT and APP/PS1 male mice = experiment: Body weight and metabolic parameters of 11-month-old males; type: in vivo, mouse; details: 1 month
[12] = N2a-APPswe, 1, 3 and 6 h (Figure S2)
[13] = 6-month-old APP/PS1 females + Iso 50 mg/kg
[14] = 6-month-old APP/PS1 females, 50 mg/kg, vs untreated
[15] = APP/PS1 males, not statistically significant

## CC=Cc1ccc(O)c(OC)c1 [Iso, 2‐methoxy‐4‐(prop‐1‐en‐1‐yl) phenol]
[1]; after intravenous dosing
  alpha half-life distribution time: 7 to 10 min
  steady-state apparent volume of distribution: 11 to 25.2 L/kg
[1]; intravenous 35 mg/kg, mice
  dose-normalized AUCinf in plasma: 6.76 µg·min/mL/kg
[1]; first listed of doses 35, 70 and 140 mg/kg, mice
  dose-normalized AUC t in plasma: 1.91 µg·min/mL/kg
[1]; second listed of doses 35, 70 and 140 mg/kg, mice
  dose-normalized AUC t in plasma: 1.68 µg·min/mL/kg
[1]; third listed of doses 35, 70 and 140 mg/kg, mice
  dose-normalized AUC t in plasma: 1.45 µg·min/mL/kg
Nrf2 in N2a-APPswe cells [2]
  Nrf2 activation (ELISA kit): increased Nrf2 activation
N2a-APPswe cells; N2a-APPswe, 250 μM, 3 h and 6 h
  Hmox1 gene expression (reduced in N2a-APPswe): significantly reverted
N2a-APPswe cells; [12]
  Nqo1 gene expression: induced
  Sod1 gene expression: induced
BV-2 cells
  Iso-induced NO decrease in siGAPDH- or siNeg-transfected cells: not affected
  Iso-induced NO decrease in siNrf2-transfected cells: reversed
APP/PS1 female mice [3]; [13]
  plasma Aβ40 levels: 72.29 ± 7.271 picograms per milliliter
  plasma Aβ42 levels: 83.88 ± 9.498 picograms per milliliter
APP/PS1 female mice [3]; [14]
  brain Aβ40 levels: decreased
  brain Aβ42 levels: decreased
APP/PS1 female mice [4]
  adipose tissue weight: did not reduce
APP/PS1 male mice [5]; [15]
  Y-maze entries in the novel arm: reversed this trend
  Y-maze time spent in the novel arm: reversed this trend
APP/PS1 male mice [5]; males
  Y-maze distance traveled: not affected
APP/PS1 male mice [6]
  cortex Aβ40 levels: no alterations observed
  cortex Aβ42 levels: no alterations observed
  hippocampus Aβ40 levels: no alterations observed
  hippocampus Aβ42 levels: no alterations observed
  plasma Aβ40 levels: decreased
  plasma Aβ42 levels: decreased
APP/PS1 male mice [6]; not significant
  plasma Aβ42/Aβ40 ratio: partial increase
APP/PS1 male mice [7]; APP/PS1 males
  % of freezing, contextual memory (day 2): clear but not significant increase
APP/PS1 male mice [7]; males
  associative memory (day 3): no differences were detected
Nrf2 in N2a-APPswe cells [8]
  Nrf2 nuclear levels: significantly increased
[9]
  Aβ42 peptide levels: no effect was observed
[9]; vs untreated cells
  Aβ40 levels: significantly decreased
[10]
  LPS-induced iNOS protein levels: reduced
  LPS-induced pro-IL-1β protein levels: reduced
[11]; brain and plasma
  Kp: 0.23
[11]; lung and plasma
  Kp: 6.73
[11]; brain, intranasal 100 mg/kg
  AUC t: 140.87 ^c μg.min/g
  AUCinf: 142.15 ^c μg.min/g
[11]; intranasal 100 mg/kg, mice
  dose-normalized AUC t in plasma: 5.99 µg·min/mL/kg
  dose-normalized AUCinf in plasma: 6.04 µg·min/mL/kg
[11]; lung, intranasal 100 mg/kg
  AUC t: 4030.85 ^c μg.min/g
  AUCinf: 4091.75 ^c μg.min/g
WT and APP/PS1 male mice; 11-month-old APP/PS1 males, 100 mg/kg
  triglycerides: reduction
WT and APP/PS1 male mice; 11-month-old WT and APP/PS1 males, 100 mg/kg
  adipose tissue weight: trend toward a decrease
WT and APP/PS1 male mice; 11-month-old males, intranasal 100 mg/kg
  decrease in body weight: < 15%

From paper PMC13435124 (The FASEB Journal, 2026)
